Screens deposited in PubChem by several laboratories.
Compounds with a hit are over-represented: about 2.6% of the library has one in this group of screens.
Rce1 inhib: blocks yeast Ras-converting enzyme. hit rate 0.27% among 290,000. Q03530. calls only. yeast membranes, quenched prenylated peptide cleavage fluorescence. AID 2563;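 active = fall in fluorescence gain of 50% or more versus controls, with final raw signal at or below 3038400; inconclusive = same 50% fall but final raw signal above 3038400; inactive = fall in fluorescence gain under 50%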;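 note: plate controls were neutral control wells for no effect and wells lacking membranes for full effect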
T cell HTS: modulates CD8 T cell binding to vesicles | 2C CD8+ T cell-vesicle binding, flow cytometry; stronger effect = lower value | response (vesicle binding), % at 7 µM | hit rate 0.068% among 330,000;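 active = response, share of CD8 T cells binding vesicles, and their 90th percentile fluorescence all below set limits, cut at about 80% in these data, passing the limit was not always enough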;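 note: values below 100% mean blocked vesicle binding to the CD8+ T cells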
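Also added: QL9-peptide-loaded Drosophila micro-vesicles bearing Ld, ICAM-1 and B7-1; Test system: purified 2C TCR transgenic mouse naive CD8+ T cells; Measured by: cytometric PE anti-B7-1 and Alexa647 anti-CD8 signals after 1% paraformaldehyde fixation; Timing: binding step 1.5 h, 37 °C, antibody labelling 20 min, ice.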
Rin1 Abl inh: human Rin1-Abl interaction inhibition. TR-FRET Rin1/Abl binding, biochemical. AID 588664. inhibition, % at 7.35 µM. hit rate 0.4% among 360,000; in the data active = inhibition above about 5%, passing the limit was not always enough
SKN-1 inh: blocks SKN-1 activity in C. elegans | inhibition, % at 21.8 µM | hit rate 0.49% among 360,000 | C. elegans VP596 Pgst-4::GFP/RFP ratio, acrylamide-induced, 24 h | AID 624304;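 active = interference check ratio from 0.5 to 1.5 plus GFP to RFP signal ratio inhibition reaching or exceeding a fixed threshold, cut at about 30% in these data, passing the limit was not always enough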
Myeloid diff 2: compounds promoting myeloid differentiation. ER-HoxA9 myeloid progenitors, lysozyme-GFP differentiation, flow cytometry. calls only at 10 µM. hit rate 1% among 360,000. AID 624256;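 active = normalized GFP-positive differentiation at or above the plate's own cutoff, the solvent-only control mean plus 3 SD; inconclusive = no clear call, values can overlap the other calls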;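 note: cells exposed to compound for four days before flow analysis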
GRK2 aptamer HTS: inhibitors of human GRK2 displacing RNA aptamer; P25098; bead flow cytometry, FAM-aptamer displacement from GRK2; inhibition of aptamer binding, % at 10 µM; hit rate 0.59% among 330,000;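 active = inhibition of aptamer binding above 40%, roughly 3 SD of noise, on plates passing a quality check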;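 note: median bead fluorescence of bound FAM aptamer so fluorescent compounds give negative values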
Target sequence (P25098 whole entry, looked up): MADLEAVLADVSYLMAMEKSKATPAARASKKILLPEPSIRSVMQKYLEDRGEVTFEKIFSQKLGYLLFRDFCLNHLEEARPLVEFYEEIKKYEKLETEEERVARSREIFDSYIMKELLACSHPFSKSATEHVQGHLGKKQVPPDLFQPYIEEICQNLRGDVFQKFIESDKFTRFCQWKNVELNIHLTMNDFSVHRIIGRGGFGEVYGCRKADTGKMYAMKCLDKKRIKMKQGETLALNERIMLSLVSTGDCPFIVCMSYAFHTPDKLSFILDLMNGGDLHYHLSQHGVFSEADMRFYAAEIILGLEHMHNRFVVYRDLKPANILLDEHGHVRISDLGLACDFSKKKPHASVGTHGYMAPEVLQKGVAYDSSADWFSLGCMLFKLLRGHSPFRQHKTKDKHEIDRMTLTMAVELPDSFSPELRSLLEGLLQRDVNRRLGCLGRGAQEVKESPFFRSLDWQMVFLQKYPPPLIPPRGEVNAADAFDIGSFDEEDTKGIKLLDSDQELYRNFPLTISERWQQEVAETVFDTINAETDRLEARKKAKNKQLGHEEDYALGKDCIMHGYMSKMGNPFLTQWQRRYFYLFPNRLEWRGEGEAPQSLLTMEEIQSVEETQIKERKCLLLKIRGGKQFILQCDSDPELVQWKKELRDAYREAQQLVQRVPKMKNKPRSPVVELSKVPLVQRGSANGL
An asterisk follows results filed as active.

CCN(C(=O)COC(=O)c1cc(-c2ccccc2)nn1-c1ccccc1)C1CCS(=O)(=O)C1 (centres undefined) was read as Rce1 inhib inactive, T cell HTS inactive, Rin1 Abl inh -3, SKN-1 inh 0, Myeloid diff 2 inactive and GRK2 aptamer HTS 0.
Screening CS(=O)(=O)N1N=C(c2ccc(Br)cc2)CC1c1ccc2c(c1)OCO2 (centres undefined) returned Rce1 inhib inactive, T cell HTS 537, Rin1 Abl inh -1, SKN-1 inh 37, Myeloid diff 2 active and GRK2 aptamer HTS 0.
`C/C(Cl)=C\COc1cc(C)nc2c(Br)cccc12` gave Rce1 inhib inactive, T cell HTS 349, Rin1 Abl inh -11, SKN-1 inh 8, Myeloid diff 2 inactive and GRK2 aptamer HTS 2.
Screening Cc1cccc(C(=O)Nc2ccc(C(=O)N/N=C/c3ccc(C)o3)cc2)c1 returned T cell HTS 231, Rin1 Abl inh 2, SKN-1 inh -1, Myeloid diff 2 inconclusive and GRK2 aptamer HTS 1.
Screening O=C(N=C1N=C2C=CC=CN2Cc2ccccc21)c1ccc(S(=O)(=O)N2CCCC2)cc1 returned Rce1 inhib inactive, T cell HTS 256, Rin1 Abl inh 2, SKN-1 inh 2, Myeloid diff 2 inactive and GRK2 aptamer HTS 0.
Screening O=C(COc1ccc(Cl)cc1)Nc1ccc(CN2CCOCC2)cc1 returned T cell HTS 717, Rin1 Abl inh -1, SKN-1 inh -4, Myeloid diff 2 inactive and GRK2 aptamer HTS 0.
Screening O=C(N/N=C/C(Br)=C/c1ccccc1)c1cnccn1 returned Rce1 inhib inactive, T cell HTS 379, Rin1 Abl inh -5, SKN-1 inh -11, Myeloid diff 2 active and GRK2 aptamer HTS 0.
For COc1ccc(C(=O)N(c2ccc(OC)cc2)S(=O)(=O)c2cccs2)cc1 the results were Rce1 inhib inactive, T cell HTS 234, Rin1 Abl inh 2, SKN-1 inh 0, Myeloid diff 2 inactive and GRK2 aptamer HTS 0.
`COC(=O)CSc1nnc(CNC(=O)c2cc(OC)cc(OC)c2)n1-c1ccc(F)cc1` gave Rce1 inhib inactive, T cell HTS 266, Rin1 Abl inh 5, SKN-1 inh -3, Myeloid diff 2 inactive and GRK2 aptamer HTS 2.
`CCOc1cc(-c2nc3ccccn3c2NCC2CCCO2)ccc1O` (centres undefined) gave Rce1 inhib inactive, T cell HTS 852, Rin1 Abl inh -1, SKN-1 inh -14, Myeloid diff 2 inactive and GRK2 aptamer HTS 0.
COc1ccc(-c2ccc(/C=N/NC(=O)c3cccnc3)o2)c([N+](=O)[O-])c1 was read as Rce1 inhib inactive, Rin1 Abl inh -9, SKN-1 inh 6 and Myeloid diff 2 active.
Screening COc1ccccc1Nc1nc(-c2cccc([N+](=O)[O-])c2)cs1 returned Rce1 inhib inactive, T cell HTS 654, Rin1 Abl inh 2, SKN-1 inh 10, Myeloid diff 2 inactive and GRK2 aptamer HTS 5.
Screening CCN(C(=O)COC(=O)c1cn(-c2ccccc2)nc1-c1ccccc1)C1CCS(=O)(=O)C1 (centres undefined) returned Rce1 inhib active, T cell HTS 179, Rin1 Abl inh -4, SKN-1 inh 2, Myeloid diff 2 inactive and GRK2 aptamer HTS 0.
For CCOc1ccc(S(=O)(=O)N2CCOCC2)cc1NC(=O)CSCC(=O)Nc1ccc(C)cc1 the results were Rce1 inhib inactive, T cell HTS 145, Rin1 Abl inh 1, SKN-1 inh 0, Myeloid diff 2 inactive and GRK2 aptamer HTS 5.
Screening CCSc1nnc(NC(=O)CSc2nc3c(c(=O)n2CC)SC(C)C3)s1 (centres undefined) returned Rce1 inhib inactive, T cell HTS 37, Rin1 Abl inh -1, SKN-1 inh -14, Myeloid diff 2 inactive and GRK2 aptamer HTS 0.
COc1ccc(OC)c(/C=N/NC(=O)CSc2cc(C)nc3c(OC)cccc23)c1 was read as Rce1 inhib active, T cell HTS 191, Rin1 Abl inh -2, SKN-1 inh 15, Myeloid diff 2 inactive and GRK2 aptamer HTS 0.
CCn1cc(C(=O)NCCN(C)C)c(=O)c2cc(F)c(N3CCN(C)CC3)cc21 was read as Rce1 inhib active, T cell HTS 155, Rin1 Abl inh 2, SKN-1 inh 4, Myeloid diff 2 inactive and GRK2 aptamer HTS 1.
`O=C1CCC(C(=O)OCC(=O)N2N=C3/C(=C\c4ccccc4)CCCC3C2c2ccccc2)N1` (centres undefined) gave Rin1 Abl inh -2, SKN-1 inh 37* and Myeloid diff 2 inactive.
CCN1CCN(c2cc(C)c3cc(NC(=S)N4CCCCC4)ccc3n2)CC1 was read as Rce1 inhib inactive, T cell HTS 200, Rin1 Abl inh -4, SKN-1 inh 38*, Myeloid diff 2 inactive and GRK2 aptamer HTS 0.
`COC(=O)c1ccc(CNCC(O)COc2ccc(-c3ccccc3)cc2)cc1` (centres undefined) gave Rce1 inhib inactive, T cell HTS 184, Rin1 Abl inh 3, SKN-1 inh 28 and GRK2 aptamer HTS 0.
Cc1sc2nc(CSCC(=O)Nc3ccccc3C#N)[nH]c(=O)c2c1C was read as Rce1 inhib inactive, T cell HTS 357, Rin1 Abl inh 2, SKN-1 inh -1, Myeloid diff 2 active and GRK2 aptamer HTS 0.
For CCOc1ccc(S(=O)(=O)n2cc(F)c(=O)[nH]c2=O)cc1 the results were Rce1 inhib inactive, T cell HTS 314, Rin1 Abl inh 1, SKN-1 inh -5, Myeloid diff 2 active and GRK2 aptamer HTS 0.
CCn1cnc2cc(NCc3ccc(C)cc3)ccc21 was read as Rce1 inhib inactive, T cell HTS 634, Rin1 Abl inh 6, SKN-1 inh 1, Myeloid diff 2 inactive and GRK2 aptamer HTS 2.
For O=c1/c(=C\c2ccc(F)cc2)sc2n1CCCN=2 the results were T cell HTS 427, Rin1 Abl inh -1, SKN-1 inh 39*, Myeloid diff 2 inactive and GRK2 aptamer HTS 0.
`C[C@H](CO)N1C[C@H](C)[C@@H](CN(C)CC2CC2)OCc2cnnn2CCCC1=O` gave Rin1 Abl inh 3, SKN-1 inh 3 and Myeloid diff 2 active.
For O=[N+]([O-])c1cccc2c(S(=O)(=O)N3CCCCC3)cccc12 the results were Rce1 inhib inactive, T cell HTS 193, Rin1 Abl inh -1, SKN-1 inh 0, Myeloid diff 2 inactive and GRK2 aptamer HTS 0.
`Cc1noc(C)c1S(=O)(=O)N(C)C[C@H]1Oc2c(NC(=O)Nc3ccc(C(F)(F)F)cc3)cccc2C(=O)N([C@H](C)CO)C[C@@H]1C` gave T cell HTS 729, Rin1 Abl inh -1, SKN-1 inh 8, Myeloid diff 2 inactive and GRK2 aptamer HTS 0.
For O=[N+]([O-])c1ccc(/C=C/C2=NN(c3ccccc3)C(c3ccco3)C2)o1 (centres undefined) the results were Rce1 inhib inactive, Rin1 Abl inh -2, SKN-1 inh 33* and Myeloid diff 2 active.
Screening Cc1cc(C(=O)COC(=O)c2nccnc2N)c(C)n1C returned Rce1 inhib inactive, T cell HTS 191, Rin1 Abl inh -2, SKN-1 inh -7, Myeloid diff 2 inactive and GRK2 aptamer HTS 2.
